Where a SMILES comes first, the peptide text is derived from it. [ ]: non-standard residue; d: D form. The star is where a group is joined. β3hF = N[C@H](CC(=O)O)Cc1ccccc1; Boc = CC(C)(C)OC(=O)*
Key:
[1] = target: T1, Gastrin/cholecystokinin type B receptor (Rattus norvegicus) (UniProt P30553); assay: Activity in vivo gastrin-induced acid secretion in rats; type: functional, organism-based
T1 sequence (whole entry): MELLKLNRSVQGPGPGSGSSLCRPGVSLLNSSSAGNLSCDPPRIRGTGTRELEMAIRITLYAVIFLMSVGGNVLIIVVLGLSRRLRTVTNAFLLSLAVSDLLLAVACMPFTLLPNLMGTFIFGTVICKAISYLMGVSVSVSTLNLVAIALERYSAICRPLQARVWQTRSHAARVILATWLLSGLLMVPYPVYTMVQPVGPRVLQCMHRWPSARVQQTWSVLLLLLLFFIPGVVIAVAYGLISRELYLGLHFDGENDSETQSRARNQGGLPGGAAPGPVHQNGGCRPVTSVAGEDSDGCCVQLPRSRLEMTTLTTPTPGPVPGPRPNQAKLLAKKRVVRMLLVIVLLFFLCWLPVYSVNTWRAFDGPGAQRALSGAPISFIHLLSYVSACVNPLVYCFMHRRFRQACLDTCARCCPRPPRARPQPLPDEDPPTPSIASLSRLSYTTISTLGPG
Method in brief: (§1)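 Anesthetized rats; cumulative gastric pH recorded over time as the index of acid secretion. Peptides and (Leu15)-human gastrin I were given as intravenous bolus in 0.9% NaCl. Secreted H+ was taken from the difference between stimulated and basal traces. For inhibition, peptide in alkaline water was injected together with gastrin (usually 80 pmol) at various doses. Response was expressed as percent of the gastrin-alone H+ output.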

[2] = tested on: Rattus norvegicus; assay: Activity of compound on in vivo gastrin-induced acid secretion in rats; Agonist; type: functional, organism-based; conditions: filed as agonist; method in brief: as §1

ED50 [1] | SMILES | ED50 [2]
0.5 mg/kg | CC(C)C[C@@H](CC(=O)NC(CC(=O)O)C(=O)NCCc1ccccc1)NC(=O)[C@@H](Cc1c[nH]c2ccccc12)NC(=O)OC(C)(C)C (stereo partly drawn) | 
0.8 mg/kg | CC(C)CC(CC(=O)N[C@H](CC(=O)O)C(=O)NCCc1ccccc1)NC(=O)C(Cc1c[nH]c2ccccc12)NC(=O)OC(C)(C)C (stereo partly drawn) | 
0.5 mg/kg | CC(C)CC(CC(=O)NC(CC(=O)O)C(=O)NCCc1ccccc1)NC(=O)C(Cc1c[nH]c2ccccc12)NC(=O)OC(C)(C)C (stereo not drawn) | 
1 mg/kg | CC(C)CC(NC(=O)[C@@H](Cc1c[nH]c2ccccc12)NC(=O)OC(C)(C)C)C(=O)N[C@H](CC(=O)O)CC(=O)NCc1ccccc1 (stereo in doubt) | 
0.5 mg/kg | CC(C)CC(CC(=O)NC(CC(=O)O)C(=O)NCc1ccccc1)NC(=O)C(Cc1c[nH]c2ccccc12)NC(=O)OC(C)(C)C (stereo not drawn) | 
1.5 mg/kg | CC(C)CC(CC(=O)N[C@H](CC(=O)O)C(=O)NCc1ccccc1)NC(=O)C(Cc1c[nH]c2ccccc12)NC(=O)OC(C)(C)C (stereo partly drawn) | 
5 mg/kg | CC(C)C[C@@H](CC(=O)NC(CC(=O)O)C(=O)NCc1ccccc1)NC(=O)[C@@H](Cc1c[nH]c2ccccc12)NC(=O)OC(C)(C)C (stereo partly drawn) | 

More lines, now with the values behind:

SMILES | ED50 [1] | ED50 [2]
CC(C)C[C@H](NC(=O)[C@H](Cc1c[nH]c2ccccc12)NC(=O)OC(C)(C)C)C(=O)N[C@H](CC(=O)O)CC(=O)NCc1ccccc1 | 0.2 mg/kg | 
CC(C)C[C@H](CC(=O)N[C@@H](CC(=O)O)C(=O)N[C@@H](Cc1ccccc1)C(N)=O)NC(=O)[C@@H](Cc1c[nH]c2ccccc12)NC(=O)OC(C)(C)C | 7.5 mg/kg | 
CC(C)C[C@H](NC(=O)[C@H](Cc1c[nH]c2ccccc12)NC(=O)OC(C)(C)C)C(=O)N[C@H](CC(=O)O)CC(=O)N[C@@H](Cc1ccccc1)C(N)=O | 0.1 mg/kg | 
CC(C)CC(NC(=O)[C@@H](Cc1c[nH]c2ccccc12)NC(=O)OC(C)(C)C)C(=O)N[C@H](CC(=O)O)CC(=O)NC(Cc1ccccc1)C(N)=O (stereo in doubt) | 2.5 mg/kg | 
CC(C)CC(CC(=O)N[C@H](CC(=O)O)C(=O)N[C@H](Cc1ccccc1)C(N)=O)NC(=O)C(Cc1c[nH]c2ccccc12)NC(=O)OC(C)(C)C (stereo partly drawn) | 5 mg/kg | 
CC(C)C[C@H](NC(=O)[C@H](Cc1c[nH]c2ccccc12)NC(=O)OC(C)(C)C)C(=O)N[C@H](CC(=O)O)CC(=O)N[C@H](Cc1ccccc1)C(N)=O | 0.1 mg/kg | 
CC(C)CC(NC(=O)[C@@H](Cc1c[nH]c2ccccc12)NC(=O)OC(C)(C)C)C(=O)N[C@H](CC(=O)O)CC(=O)NCCc1ccccc1 (stereo in doubt) | 2.5 mg/kg | 
CC(C)C[C@H](NC(=O)[C@H](Cc1c[nH]c2ccccc12)NC(=O)OC(C)(C)C)C(=O)N[C@H](CC(=O)O)CC(=O)NCCc1ccccc1 | 0.5 mg/kg | 
CC(C)C[C@@H](CC(=O)N[C@@H](CC(=O)O)C(=O)N[C@@H](Cc1ccccc1)C(N)=O)NC(=O)[C@H](Cc1c[nH]c2ccccc12)NC(=O)OC(C)(C)C | 1.5 mg/kg | 
CC(C)C[C@H](NC(=O)[C@H](Cc1c[nH]c2ccccc12)NC(=O)OC(C)(C)C)C(=O)N[C@@H](CC(=O)O)C(=O)N[C@@H](Cc1ccccc1)C(N)=O (Boc-WLDF-NH2) |  | Agonist
CC(C)C[C@H](NC(=O)[C@H](Cc1c[nH]c2ccccc12)NC(=O)OC(C)(C)C)C(=O)N[C@@H](CC(=O)O)C(=O)N[C@H](CC(N)=O)Cc1ccccc1 (Boc-WLD[β3hF]-NH2) | 7 mg/kg | 

Source: ChEMBL document CHEMBL1124407, “Synthesis of gastrin antagonists, analogues of the C-terminal tetrapeptide of gastrin, by introduction of a beta-homo residue” (J Med Chem, 1989)
